From ChEMBL document CHEMBL1250448, “Inhibitor hijacking of Akt activation” (Nat Chem Biol, 2009)
Activity calls are given as the source filed them. No cut-off for these calls is given here.

How the values were obtained:
[1] = target: RAC-alpha serine/threonine-protein kinase (Homo sapiens, UniProt P31749); experiment: Induction of AKT1 Thr308 phosphorylation expressed in IGF1-stimulated HEK293 cells treated 20 mins before IGF1 stimulation by immunoblotting; assay type: cell-based
How it was run: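 HEK293 cells (not transfected), serum-starved overnight, then given inhibitor for 20 min before 50 ng/ml IGF-1 for a further 10 min. Cells detached in ice-cold Ca/Mg-free PBS with 0.04% EDTA and lysed in Tris pH 7.5 Triton buffer with protease/phosphatase inhibitors. Lysates cleared at 14000 g, protein equalised by Bradford, and pThr308, pSer473 and GSK3β pSer9 read by immunoblot with ECL.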

[2] = target: Serine/threonine-protein kinase D2 (Homo sapiens) (UniProt Q9BZL6); experiment: Inhibition of PRKD2 at 1 uM in presence of 10 uM ATP by Select Screen kinase assay relative to untreated control
Chain of Serine/threonine-protein kinase D2 (Homo sapiens) (Q9BZL6 whole entry): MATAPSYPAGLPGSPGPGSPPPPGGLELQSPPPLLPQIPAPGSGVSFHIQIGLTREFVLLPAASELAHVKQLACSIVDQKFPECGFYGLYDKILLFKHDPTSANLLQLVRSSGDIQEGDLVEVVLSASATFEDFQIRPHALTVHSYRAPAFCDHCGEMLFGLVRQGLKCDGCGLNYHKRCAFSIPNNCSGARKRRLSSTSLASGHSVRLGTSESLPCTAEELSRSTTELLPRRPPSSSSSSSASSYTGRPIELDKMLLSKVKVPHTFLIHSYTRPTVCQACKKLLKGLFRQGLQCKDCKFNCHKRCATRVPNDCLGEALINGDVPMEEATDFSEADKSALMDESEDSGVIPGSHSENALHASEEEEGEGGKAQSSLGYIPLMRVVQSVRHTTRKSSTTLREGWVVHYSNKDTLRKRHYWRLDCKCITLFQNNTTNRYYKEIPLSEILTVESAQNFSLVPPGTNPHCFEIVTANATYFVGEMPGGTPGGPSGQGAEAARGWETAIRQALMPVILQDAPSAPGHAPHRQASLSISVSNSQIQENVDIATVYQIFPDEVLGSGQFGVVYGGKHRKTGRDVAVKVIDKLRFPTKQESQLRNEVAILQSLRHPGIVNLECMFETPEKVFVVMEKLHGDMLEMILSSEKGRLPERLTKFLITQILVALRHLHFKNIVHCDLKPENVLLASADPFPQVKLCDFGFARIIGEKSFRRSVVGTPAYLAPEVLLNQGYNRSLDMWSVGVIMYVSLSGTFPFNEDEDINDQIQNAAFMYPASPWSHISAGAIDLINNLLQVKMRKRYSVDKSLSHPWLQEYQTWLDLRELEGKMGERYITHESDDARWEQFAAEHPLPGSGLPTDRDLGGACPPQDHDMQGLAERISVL

[3] = target: Tyrosine-protein kinase BTK (Homo sapiens) (UniProt Q06187); experiment: Inhibition of BTK at 1 uM in presence of 10 uM ATP by Select Screen kinase assay relative to untreated control
Chain of Tyrosine-protein kinase BTK (Homo sapiens) (Q06187 whole entry): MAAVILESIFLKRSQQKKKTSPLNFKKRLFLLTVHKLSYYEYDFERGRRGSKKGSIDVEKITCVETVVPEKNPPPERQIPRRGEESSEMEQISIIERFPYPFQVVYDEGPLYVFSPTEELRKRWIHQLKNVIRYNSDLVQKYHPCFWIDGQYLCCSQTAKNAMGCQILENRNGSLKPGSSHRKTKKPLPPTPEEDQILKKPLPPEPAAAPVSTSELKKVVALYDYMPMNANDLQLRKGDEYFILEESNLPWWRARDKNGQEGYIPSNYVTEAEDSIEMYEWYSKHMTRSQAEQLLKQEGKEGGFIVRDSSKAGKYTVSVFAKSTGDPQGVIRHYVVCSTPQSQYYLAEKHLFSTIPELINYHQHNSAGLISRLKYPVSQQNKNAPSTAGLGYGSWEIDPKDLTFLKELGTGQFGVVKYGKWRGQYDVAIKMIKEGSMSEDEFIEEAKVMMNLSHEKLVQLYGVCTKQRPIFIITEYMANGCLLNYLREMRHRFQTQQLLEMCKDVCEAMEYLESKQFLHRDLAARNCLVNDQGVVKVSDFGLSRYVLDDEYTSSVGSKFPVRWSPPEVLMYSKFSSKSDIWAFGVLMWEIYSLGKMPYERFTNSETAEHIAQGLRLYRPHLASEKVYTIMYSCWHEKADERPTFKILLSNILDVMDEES
How it was run: (§1)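 Single-point screen at 1 μM against a panel of 220 purified kinases, run by Invitrogen staff as a SelectScreen profiling service. Read-out is percent inhibition of kinase activity.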

[4] = target: Rho-associated protein kinase 1 (Homo sapiens) (UniProt Q13464); experiment: Inhibition of ROCK1 at 1 uM in presence of 10 uM ATP by Select Screen kinase assay relative to untreated control
Chain of Rho-associated protein kinase 1 (Homo sapiens) (Q13464 2-1354 limits assumed): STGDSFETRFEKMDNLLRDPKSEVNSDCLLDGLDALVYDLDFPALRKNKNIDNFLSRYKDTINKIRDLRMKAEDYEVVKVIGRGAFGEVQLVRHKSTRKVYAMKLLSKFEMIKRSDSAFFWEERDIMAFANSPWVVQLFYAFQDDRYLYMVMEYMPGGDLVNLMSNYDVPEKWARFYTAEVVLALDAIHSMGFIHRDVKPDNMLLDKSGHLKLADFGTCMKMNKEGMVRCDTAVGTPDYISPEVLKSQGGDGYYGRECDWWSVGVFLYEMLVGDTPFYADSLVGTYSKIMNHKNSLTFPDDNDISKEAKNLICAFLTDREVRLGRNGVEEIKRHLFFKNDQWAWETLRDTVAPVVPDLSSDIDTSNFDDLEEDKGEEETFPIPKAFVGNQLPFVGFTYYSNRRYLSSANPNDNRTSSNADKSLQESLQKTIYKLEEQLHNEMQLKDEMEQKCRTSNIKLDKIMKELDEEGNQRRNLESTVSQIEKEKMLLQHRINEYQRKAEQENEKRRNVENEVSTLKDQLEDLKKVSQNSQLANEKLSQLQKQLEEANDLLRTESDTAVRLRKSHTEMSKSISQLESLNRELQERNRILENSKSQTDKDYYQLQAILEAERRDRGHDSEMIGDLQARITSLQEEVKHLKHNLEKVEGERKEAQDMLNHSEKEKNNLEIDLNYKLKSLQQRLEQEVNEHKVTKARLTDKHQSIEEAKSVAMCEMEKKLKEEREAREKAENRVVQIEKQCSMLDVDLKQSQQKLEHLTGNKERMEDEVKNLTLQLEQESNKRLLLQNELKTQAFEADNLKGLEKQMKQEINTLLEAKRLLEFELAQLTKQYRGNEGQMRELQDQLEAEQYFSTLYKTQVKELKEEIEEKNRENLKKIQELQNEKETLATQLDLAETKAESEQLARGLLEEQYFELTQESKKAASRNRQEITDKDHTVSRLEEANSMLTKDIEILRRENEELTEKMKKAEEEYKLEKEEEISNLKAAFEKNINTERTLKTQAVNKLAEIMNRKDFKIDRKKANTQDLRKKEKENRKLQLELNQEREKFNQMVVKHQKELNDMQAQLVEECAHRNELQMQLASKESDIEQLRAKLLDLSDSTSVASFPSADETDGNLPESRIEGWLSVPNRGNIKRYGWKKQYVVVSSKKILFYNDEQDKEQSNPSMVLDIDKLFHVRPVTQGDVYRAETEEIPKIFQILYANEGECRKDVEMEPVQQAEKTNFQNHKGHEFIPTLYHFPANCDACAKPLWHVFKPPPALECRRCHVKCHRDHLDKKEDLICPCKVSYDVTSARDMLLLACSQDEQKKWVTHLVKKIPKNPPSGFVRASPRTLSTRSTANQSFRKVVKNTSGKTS

[5] = target: Rho-associated protein kinase 2 (Homo sapiens) (UniProt O75116); experiment: Inhibition of ROCK2 at 1 uM in presence of 10 uM ATP by Select Screen kinase assay relative to untreated control
How it was run: (§2)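 Profiling panel of 220 purified kinases (SelectScreen), each compound tested at 1 μM. Read-out is percent inhibition of kinase activity.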

[6] = target: Aurora kinase A (Homo sapiens) (UniProt O14965); experiment: Inhibition of STK6 at 1 uM in presence of 10 uM ATP by Select Screen kinase assay relative to untreated control
How it was run: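 Commercial SelectScreen profiling panel of 220 purified kinases. Each kinase was tested at a single inhibitor concentration of 1 μM, and activity was expressed as percent inhibition.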

[7] = target: Serine/threonine-protein kinase MRCK beta (Homo sapiens) (UniProt Q9Y5S2); experiment: Inhibition of CDC42 binding protein beta at 1 uM in presence of 10 uM ATP by Select Screen kinase assay relative to untreated control; how it was run: as §1
[8] = target: Dual specificity protein kinase CLK1 (Homo sapiens) (UniProt P49759); experiment: Inhibition of CLK1 at 1 uM in presence of 100 uM ATP by Select Screen kinase assay relative to untreated control
How it was run: (§3)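 Part of a 220-kinase panel of purified kinases, each tested with compound at 1 μM. Percent inhibition was measured in the Invitrogen SelectScreen profiling assay.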

[9] = target: Dual specificity protein kinase CLK3 (Homo sapiens) (UniProt P49761); experiment: Inhibition of CLK3 at 1 uM in presence of 100 uM ATP by Select Screen kinase assay relative to untreated control; how it was run: as §3
[10] = target: Casein kinase II subunit alpha (Homo sapiens) (UniProt P68400); experiment: Inhibition of CSNK2A1 at 1 uM in presence of 10 uM ATP by Select Screen kinase assay relative to untreated control; how it was run: as §3
[11] = target: Dual specificity tyrosine-phosphorylation-regulated kinase 3 (Homo sapiens) (UniProt O43781); experiment: Inhibition of DYRK3 at 1 uM in presence of 10 uM ATP by Select Screen kinase assay relative to untreated control; how it was run: as §3
[12] = target: Ephrin type-A receptor 3 (Homo sapiens) (UniProt P29320); experiment: Inhibition of EPHA3 at 1 uM in presence of 10 uM ATP by Select Screen kinase assay relative to untreated control; how it was run: as §3
[13] = target: Ephrin type-B receptor 3 (Homo sapiens) (UniProt P54753); experiment: Inhibition of EPHB3 at 1 uM in presence of 10 uM ATP by Select Screen kinase assay relative to untreated control; how it was run: as §3
[14] = target: Tyrosine-protein kinase FRK (Homo sapiens) (UniProt P42685); experiment: Inhibition of FRK at 1 uM in presence of 10 uM ATP by Select Screen kinase assay relative to untreated control; how it was run: as §3
[15] = target: Glycogen synthase kinase-3 beta (Homo sapiens) (UniProt P49841); experiment: Inhibition of GSK3B at 1 uM in presence of 10 uM ATP by Select Screen kinase assay relative to untreated control; how it was run: as §3
[16] = target: Tyrosine-protein kinase JAK2 (Homo sapiens) (UniProt O60674); experiment: Inhibition of JAK2 JH1 JH2 domain at 1 uM in presence of 100 uM ATP by Select Screen kinase assay relative to untreated control
Chain of Tyrosine-protein kinase JAK2 (Homo sapiens) (O60674 whole entry, the tested form may be a part): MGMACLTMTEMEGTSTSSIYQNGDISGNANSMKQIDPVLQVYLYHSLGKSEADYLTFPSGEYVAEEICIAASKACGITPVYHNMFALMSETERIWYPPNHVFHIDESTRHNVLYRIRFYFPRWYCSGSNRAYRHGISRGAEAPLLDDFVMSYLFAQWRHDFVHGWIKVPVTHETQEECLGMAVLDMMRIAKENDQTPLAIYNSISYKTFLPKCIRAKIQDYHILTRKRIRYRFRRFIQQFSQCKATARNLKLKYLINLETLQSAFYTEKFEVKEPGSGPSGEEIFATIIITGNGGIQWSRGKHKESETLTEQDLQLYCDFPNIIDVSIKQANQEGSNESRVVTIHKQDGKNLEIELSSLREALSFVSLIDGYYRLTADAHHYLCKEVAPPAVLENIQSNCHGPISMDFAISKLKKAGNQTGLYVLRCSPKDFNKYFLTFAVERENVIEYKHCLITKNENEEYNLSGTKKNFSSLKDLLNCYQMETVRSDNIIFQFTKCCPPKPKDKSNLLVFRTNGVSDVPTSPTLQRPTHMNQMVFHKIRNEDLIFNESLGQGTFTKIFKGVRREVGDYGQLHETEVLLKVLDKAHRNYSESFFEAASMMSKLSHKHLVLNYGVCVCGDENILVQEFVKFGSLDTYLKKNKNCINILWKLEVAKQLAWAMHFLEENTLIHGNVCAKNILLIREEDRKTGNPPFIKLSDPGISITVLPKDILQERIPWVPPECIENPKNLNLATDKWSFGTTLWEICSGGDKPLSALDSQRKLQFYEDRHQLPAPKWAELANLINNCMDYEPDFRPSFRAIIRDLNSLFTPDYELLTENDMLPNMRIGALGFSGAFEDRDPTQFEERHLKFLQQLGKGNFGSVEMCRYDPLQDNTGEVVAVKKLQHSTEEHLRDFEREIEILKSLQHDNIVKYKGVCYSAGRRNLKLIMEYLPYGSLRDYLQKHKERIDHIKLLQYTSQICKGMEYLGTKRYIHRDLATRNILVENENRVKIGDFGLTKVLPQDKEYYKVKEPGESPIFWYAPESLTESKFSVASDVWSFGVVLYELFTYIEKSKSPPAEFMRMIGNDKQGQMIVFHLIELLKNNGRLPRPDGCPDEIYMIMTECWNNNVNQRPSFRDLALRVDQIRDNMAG
How it was run: (§4)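 Single-concentration profiling at 1 μM against a panel of 220 purified kinases, run as an outsourced SelectScreen kinase profiling service. Activity is expressed as percent inhibition.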

[17] = tested on: Tyrosine-protein kinase JAK2 (Homo sapiens), O60674 [V617F]; experiment: Inhibition of JAK2 JH1 JH2 domain V617F mutant at 1 uM in presence of 10 uM ATP by Select Screen kinase assay relative to untreated control
Chain of Tyrosine-protein kinase JAK2 (Homo sapiens), O60674 [V617F] (O60674 whole entry V617F, the tested form may be a part): as the sequence (O60674 whole entry, the tested form may be a part) above, with V617F counted along it

[18] = target: Mitogen-activated protein kinase kinase kinase kinase 2 (Homo sapiens) (UniProt Q12851); experiment: Inhibition of MAP4K2 at 1 uM in presence of 10 uM ATP by Select Screen kinase assay relative to untreated control
[19] = target: Mitogen-activated protein kinase 11 (Homo sapiens) (UniProt Q15759); experiment: Inhibition of MAPK11 at 1 uM in presence of 100 uM ATP by Select Screen kinase assay relative to untreated control
[20] = target: Tyrosine-protein kinase Mer (Homo sapiens) (UniProt Q12866); experiment: Inhibition of MERTK at 1 uM in presence of 10 uM ATP by Select Screen kinase assay relative to untreated control; how it was run: as §4
Chain of Tyrosine-protein kinase Mer (Homo sapiens) (Q12866 whole entry): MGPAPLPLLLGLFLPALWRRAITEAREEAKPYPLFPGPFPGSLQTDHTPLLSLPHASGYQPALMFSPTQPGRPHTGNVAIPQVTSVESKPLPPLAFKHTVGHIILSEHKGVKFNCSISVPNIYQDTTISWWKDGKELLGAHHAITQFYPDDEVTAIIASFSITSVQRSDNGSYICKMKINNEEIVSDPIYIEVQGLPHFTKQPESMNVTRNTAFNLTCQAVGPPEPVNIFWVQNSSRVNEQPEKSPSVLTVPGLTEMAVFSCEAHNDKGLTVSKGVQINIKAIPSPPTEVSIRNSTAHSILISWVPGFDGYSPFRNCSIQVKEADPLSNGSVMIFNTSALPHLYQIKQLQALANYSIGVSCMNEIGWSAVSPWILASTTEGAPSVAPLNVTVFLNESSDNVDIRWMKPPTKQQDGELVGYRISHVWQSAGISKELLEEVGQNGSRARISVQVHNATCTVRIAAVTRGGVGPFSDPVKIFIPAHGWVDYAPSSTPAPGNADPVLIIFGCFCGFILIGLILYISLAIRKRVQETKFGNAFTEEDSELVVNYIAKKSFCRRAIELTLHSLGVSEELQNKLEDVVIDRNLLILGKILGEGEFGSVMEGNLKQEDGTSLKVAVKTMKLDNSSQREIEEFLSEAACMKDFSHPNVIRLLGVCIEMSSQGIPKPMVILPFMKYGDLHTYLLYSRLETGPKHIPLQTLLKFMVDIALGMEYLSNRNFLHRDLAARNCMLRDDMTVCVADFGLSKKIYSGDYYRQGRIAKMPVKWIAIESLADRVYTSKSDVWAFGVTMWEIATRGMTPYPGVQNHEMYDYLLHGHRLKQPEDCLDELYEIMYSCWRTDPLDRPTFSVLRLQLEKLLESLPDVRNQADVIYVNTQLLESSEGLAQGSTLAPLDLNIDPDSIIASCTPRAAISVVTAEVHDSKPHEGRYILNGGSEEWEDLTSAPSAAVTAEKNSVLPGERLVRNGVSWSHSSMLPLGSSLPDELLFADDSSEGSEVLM

[21] = target: Serine/threonine-protein kinase PAK 6 (Homo sapiens) (UniProt Q9NQU5); experiment: Inhibition of PAK6 at 1 uM in presence of 10 uM ATP by Select Screen kinase assay relative to untreated control
[22] = target: Serine/threonine-protein kinase pim-1 (Homo sapiens) (UniProt P11309); experiment: Inhibition of PIM1 at 1 uM in presence of 10 uM ATP by Select Screen kinase assay relative to untreated control; how it was run: as §2
[23] = target: Serine/threonine-protein kinase N1 (Homo sapiens) (UniProt Q16512); experiment: Inhibition of PKN1 at 1 uM in presence of 10 uM ATP by Select Screen kinase assay relative to untreated control; how it was run: as §2
[24] = target: Aurora kinase B (Homo sapiens) (UniProt Q96GD4); experiment: Inhibition of AURKB at 1 uM in presence of 10 uM ATP by Select Screen kinase assay relative to untreated control
[25] = target: Serine/threonine-protein kinase PAK 3 (Homo sapiens) (UniProt O75914); experiment: Inhibition of PAK3 at 1 uM in presence of 10 uM ATP by Select Screen kinase assay relative to untreated control

| SMILES | Activity [1] | inhibition [2] [%] | inhibition [3] [%] | inhibition [4] [%] | inhibition [5] [%] | inhibition [6] [%] | inhibition [7] [%] | inhibition [8] [%] | inhibition [9] [%] | inhibition [10] [%] | inhibition [11] [%] | inhibition [12] [%] | inhibition [13] [%] | inhibition [14] [%] | inhibition [15] [%] | inhibition [16] [%] | inhibition [17] [%] | inhibition [18] [%] | inhibition [19] [%] | inhibition [20] [%] | further results |
| --- | --- | --- | --- | --- | --- | --- | --- | --- | --- | --- | --- | --- | --- | --- | --- | --- | --- | --- | --- | --- | --- |
| CCCc1cc(-c2cncc(OC[C@@H](N)Cc3c[nH]c4ccccc34)c2)cc2c(C)n[nH]c12 | inactive | – | – | – | – | – | – | – | – | – | – | – | – | – | – | – | – | – | – | – | – |
| COc1ccccc1N1CCN(c2ncnc3[nH]nc(Br)c23)CC1 | – | 4 | 11 | -2 | 2 | 22 | 3 | 74 | 32 | 18 | 69 | 14 | 13 | 11 | 67 | 0 | -3 | 18 | 4 | 16 | inhibition [21]: 5%; inhibition [22]: 20%; inhibition [23]: 18%; inhibition [24]: 20% |
| Cc1n[nH]c2ccc(-c3cncc(OC[C@@H](N)Cc4c[nH]c5ccccc45)c3)cc12 | Active | – | – | – | – | – | – | – | – | – | – | – | – | – | – | – | – | – | – | – | inhibition [25]: 45% |
| O=C(NCCCNc1nc(Nc2cccc(NC(=O)N3CCCC3)c2)ncc1I)c1cccs1 | – | 76 | 23 | 48 | 72 | 97 | 14 | 30 | 8 | 16 | 50 | 13 | 10 | 16 | 69 | 97 | 105 | 97 | 6 | 17 | inhibition [25]: -2%; inhibition [21]: 11%; inhibition [22]: 9%; inhibition [23]: 84%; inhibition [24]: 103% |
